Screens as filed in PubChem BioAssay.
TRPC4 act – activators of mouse TRPC4 channel; HEK293 TRPC4beta/mu-opioid, Fluo4 calcium fluorescence; hits give high values; B-score at 10 µM; actives 0.49% (n = 310,000);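 active means B-score above 5 SD of library B-scores, and initial fluorescence ratio not above library mean plus 5 SD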;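 further: positive B-score marks a calcium rise read as TRPC4 activation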
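Technique: kinetic Fluo4 calcium fluorescence; Test system: TRPC4beta and mu-opioid receptor HEK293 stable cells; Measure: B-scored integrated calcium fluorescence ratio; Benchmarks: low control buffer alone, high control maximal DAMGO; Schedule: 45 min room-temperature Fluo4 loading, 110 s read.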
TRPC6 act – activates the mouse TRPC6 cation channel; B-score at 10 µM; actives 0.13% (n = 310,000); AID 2550; HEK293-TRPC6 membrane potential dye fluorescence; hits give high values;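 active means B-score of the integrated fluorescence ratio above library mean plus 3 SD, and starting fluorescence ratio within library mean plus 5 SD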;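 further: higher score means more depolarization so channel activation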
TRPC4 inh – TRPC4 (mouse) channel inhibition; actives 0.39% (n = 300,000); Q9QUQ5; AID 2247; B-score at 10 µM; HEK293 TRPC4beta/mu-opioid, DAMGO-evoked Fluo4 calcium flux; hits give low values;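 active means B-score over 3 SD under the library average, no early fluorescence shift, positive overall ratio signal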
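Material: HEK293 cells with stable TRPC4beta plus mu-opioid receptor expression / Probe or stimulus: DAMGO in two steps, submaximal then maximal / Compound: single concentration per test compound / Technique: kinetic Fluo4 fluorescence imaging of calcium influx / Read-out: per-well B score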
TRPC4 PAM – TRPC4 (mouse) allosteric potentiation; Q9QUQ5; HEK293 TRPC4beta/mu-opioid, DAMGO EC20, Fluo-4 Ca2+ flux; hits give high values; B-score at 10 µM; actives 0.42% (n = 310,000);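 active means B-score of calcium response area above 5 SD of library B-scores, with initial fluorescence ratio within 5 SD of library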
TRPC6 inh – blocks the mouse TRPC6 cation channel. Q61143. HEK293-TRPC6, membrane potential dye, ACh-evoked depolarization; hits give low values. B-score at 10 µM. actives 1.1% (n = 310,000). AID 2553;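 active means B-score under library mean minus 3 SD, initial fluorescence not abnormally high, positive integrated signal ratio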;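 further: B-score derived from integrated fluorescence ratio over the kinetic read; more negative B-score means stronger inhibition of depolarization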
A number is an active result; - = inactive. In the library only some 2.3% were active in any assay of this set; here they are far more common.

SMILES	TRPC4 act	TRPC6 act	TRPC4 inh	TRPC4 PAM	TRPC6 inh
S=C(NC1CCCCC1)N1CCN(C/C=C/c2ccccc2)CC1	-	-	-	-	-
Cc1cc([N+](=O)[O-])ccc1NCc1ccco1	-	-	-6	-	-
O=C(C1CC1)N1CCc2cc(Br)cc(S(=O)(=O)NCCCN3CCCC3)c21	60	-	-	-	-
Cc1ccccc1C(=O)NNC(=S)NC(=O)c1ccc(Cl)cc1Cl	249	-	-	-	-
Cc1ccc2cc(CN(CCCN3CCOCC3)C(c3nnnn3Cc3ccco3)C(C)C)c(=O)[nH]c2c1C (stereo not given)	-	-	-9	-	-
CC(=O)Nc1ccc(C2(c3ccc(NC(C)=O)cc3)C(=O)Nc3ccccc32)cc1	58	-	-7	-	-
CCOC(=O)C1(CCc2ccccc2)CCN(Cc2ccccn2)CC1	-	-	-8	-	-
Cc1ccc(S(=O)(=O)N2CCN(c3cc4c(cc3[N+](=O)[O-])n(C)c(=O)n4C)CC2)cc1	-	-	-	15	-
CCOc1cc(/C=C2\SC(=S)N(NS(=O)(=O)c3ccc(C)cc3)C2=O)ccc1O	-	-	-	-	-
O=C(NCCCN1CCN(CCCNC(=O)c2ccc3c(c2)OCO3)CC1)c1ccc2c(c1)OCO2	138	-	-	-	-
O=C(Nc1ccc2c(c1)OCO2)c1cnn2cccnc12	-	-	-	50	-
Fc1ccc(-c2nnc(CN3CCN(c4ncc(C(F)(F)F)cc4Cl)CC3)o2)cc1	109	-	-	-	-
CC1(C)CC2CC(C)(CN2C(=O)c2cc(-c3ccc(O)cc3)on2)C1 (stereo not given)	-	-	-6	-	-
CSc1ccc(S(=O)(=O)NCC(=O)OCC(=O)N(C)Cc2ccccc2)cc1[N+](=O)[O-]	-	-	-	17	-
CCc1ccc(NC(=O)CSc2nc3nc(C)cc(C)n3n2)cc1	-	-	-	-	-
CN1CCN(c2nc3c(c(=O)n(C)c(=O)n3C)n2Cc2ccccc2)CC1	-	-	-	-	-
O=C1OC(Nc2nc(-c3ccc(F)cc3)cs2)c2ccccc21 (stereo not given)	-	-	-	-	-
CCOc1cc(N2CCOCC2)c(OCC)cc1NC(=O)c1ccccc1C	-	-	-	-	-
O=C(NCc1ccccc1)C1=C[C@H](c2ccc(Br)cc2)C[C@H](OCc2ccc(CO)cc2)O1	-	-	-	15	-
O=C(C[n+]1ccc(C(=O)NCc2ccccc2)cc1)c1ccc(OC(F)F)cc1	-	-	-	10	-
CCN(CCn1cccn1)C(=O)c1cc(COc2ccc(F)cc2Cl)on1	-	-	-	-	-
CC(C(=O)NCCc1ccc(Cl)cc1)n1c(=O)c2cccn2c2cccnc21 (stereo not given)	-	-	-	-	-
O=C(Cc1cccc2ccccc12)Nc1ccc(Br)cc1C(=O)O	-	-	-7	-	-
Cc1ccn2c(NC3CCCCC3)c(-c3cccc(-c4cccc(Cl)c4)c3)nc2c1	-	-	-	-	-
Cc1cc(NC(=O)c2cnn3cccnc23)nn1CC(=O)Nc1cccnc1	51	-	-	150	-
SMILES	TRPC4 act	TRPC6 act	TRPC4 inh	TRPC4 PAM	TRPC6 inh
Cc1cccc(C(=O)NC(=S)NNC(=O)c2ccccc2Cl)c1	294	-	-	-	-
O=C(CNC(=O)c1ccco1)Nc1ccncc1	-	-	-	-	-
CCN(CC(=O)Nc1c(F)cccc1F)C(=O)CSc1nnc(-c2ccco2)n1CC	-	-	-	-	-
Cc1oc(-c2ccc(Cl)cc2)nc1CN1CCCC(C(=O)NC2CC2)C1 (stereo not given)	-	-	-	-	-
O=C(C1=C[C@@H](c2ccc(C(F)(F)F)cc2)C[C@@H](OCCCCO)O1)N1CCOCC1	-	-	-	-	-
COCCN1CCN(Cc2cn[nH]c2-c2cc3ccccc3o2)CC1	-	-	-	-	-
CCc1ccc(/C=C2/SC(=S)N(CCCC(=O)Nc3ccccc3C(=O)O)C2=O)cc1	-	-	-6	-	-
Cc1ccc(C(=O)NC(=S)NNC(=O)c2ccccc2)cc1	90	-	-	-	-
CC(C)c1ccccc1NC(=S)NN(Cc1ccccc1)c1ccccc1	-	-	-	27	-
CCC(C(=O)OC)n1cnc2c(nnn2-c2ccc(F)cc2)c1=O (stereo not given)	-	-	-	-	-
O=C1/C(=C\c2c(NCCOCCO)nc3ccccn3c2=O)SC(=S)N1Cc1ccco1	-	-	-	-	-
Cc1ccc(/C=C/C(=O)c2ccc(O)cc2)cc1	-	-	-6	-	-
Cc1nc2ccc(C(=O)O)cc2c2c1CC(CN)O2 (stereo not given)	-	-	-	-	-
COc1ccc(C2=CC(=O)C=CC2=O)cc1	91	-	-	-	-
CC(C)(C)c1cc(C(=O)CCN2CCOCC2)cc(C(C)(C)C)c1O	-	-	-	11	-
O=C(Nc1ccc(C(=O)NCCCN2CCN(c3ccc(F)cc3)CC2)cc1)C1=CSCCO1	-	-	-	-	-
CCOc1ccc(C2(C)CC(=O)N(C)C2=O)cc1 (stereo not given)	-	-	-	-	-
COc1ccc(C(CNC(=O)c2ccccc2SC)N(C)C)cc1 (stereo not given)	88	-	-	-	-
O=c1cc(C(F)(F)F)nc(SC/C=C/c2ccccc2)[nH]1	-	-	-	-	-
COc1cccc(C2NC(=O)NC(C)=C2C(=O)OCC2CCCCC2)c1 (stereo not given)	-	-	-	-	-
Cc1cc2oc(C(=O)N(Cc3cccs3)C3CCS(=O)(=O)C3)cc(=O)c2cc1Cl (stereo not given)	-	-	-	95	-
O=[N+]([O-])c1ccc(C23CC4CC(CC(O)(C4)C2)C3)cc1	-	-	-6	-	-
C=CCN1CCN(C(c2cccc(OC)c2OC)c2nnnn2CCC(C)C)CC1 (stereo not given)	-	-	-7	-	-
CC(C)OCCCN1CN(S(=O)(=O)c2ccc(Cl)cc2)c2nc3ccccc3nc21	-	-	-	-	-
CN(CCc1ccccn1)c1ccc([N+](=O)[O-])cn1	189	-	-	-	-
SMILES	TRPC4 act	TRPC6 act	TRPC4 inh	TRPC4 PAM	TRPC6 inh
CCOC(=O)C1=C(COC(=O)CNC(=O)c2ccc(Cl)cc2Cl)NC(=O)NC1C (stereo not given)	-	-	-	-	-
CCOc1ccc(Br)cc1/C(C)=N\NC1=NCCN1	82	-	-	-	-
CCOC(CCNC(=O)c1cc2c(=O)[nH]c3ccccc3c2s1)OCC	-	-	-	-	-
COc1cc(/C=C2/SC(=S)N(CC(=O)O)C2=O)ccc1OCC(=O)Nc1ccc(C)c(C)c1	-	-	-	-	-
CNc1nc(N2CCc3ccccc32)ncc1F	-	-	-	47	-
OCCC1CN(Cc2ccccc2-c2ccco2)CCN1Cc1ccccc1 (stereo not given)	113	-	-	-	-
CCOC(=O)C1=C(C)N(CCCC(=O)O)C(=O)NC1c1ccc(C(F)(F)F)cc1 (stereo not given)	-	-	-	-	-
CCOC(=O)/C(=N\O)C1=NC(C)(C)Cc2ccccc21	-	-	-	-	-
